In ChEMBL document CHEMBL1287657, “Synthesis and biological activities of new furo[3,4-b]carbazoles: potential topoisomerase II inhibitors” (Eur J Med Chem, 2010):
pIC50: −log10 of the molar value. Active and inactive are the calls of the source. The rule behind the calls is not given here.

Legend:
[1] = molecular target: DNA topoisomerase 2-alpha (Homo sapiens) (UniProt P11388); assay: Inhibition of human topoisomerase 2-mediated relaxation of supercoiled PUC19 DNA at 20 to 50 uM uM after 20 mins using ethidium bromide staining by agarose gel electrophoresis
In short: (§1)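 Native supercoiled pUC19 plasmid (350 ng) incubated with 4 units human topoisomerase II, with or without compound at several concentrations; etoposide run as reference. Relaxation/cleavage products separated by gel electrophoresis and scored for supercoiled, relaxed and broken DNA forms.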

[2] = Cytotoxicity against human HL60/MX2 cells; type: functional, cell-based
[3] = molecular target: DNA topoisomerase 2-alpha (Homo sapiens) (UniProt P11388); assay: Inhibition of human topoisomerase 2-mediated relaxation of supercoiled PUC19 DNA at 1 to 100 uM uM after 20 mins using ethidium bromide staining by agarose gel electrophoresis; in short: as §1
HL-60 = assay: Cytotoxicity against human HL60 cells; type: functional, cell-based
Calf thymus DNA = assay: Binding affinity to calf thymus DNA assessed as change in melting temperature; type: nucleic-acid assay; settings: Bos taurus

DNA topoisomerase 2-alpha (Homo sapiens), sequence (P11388 whole entry): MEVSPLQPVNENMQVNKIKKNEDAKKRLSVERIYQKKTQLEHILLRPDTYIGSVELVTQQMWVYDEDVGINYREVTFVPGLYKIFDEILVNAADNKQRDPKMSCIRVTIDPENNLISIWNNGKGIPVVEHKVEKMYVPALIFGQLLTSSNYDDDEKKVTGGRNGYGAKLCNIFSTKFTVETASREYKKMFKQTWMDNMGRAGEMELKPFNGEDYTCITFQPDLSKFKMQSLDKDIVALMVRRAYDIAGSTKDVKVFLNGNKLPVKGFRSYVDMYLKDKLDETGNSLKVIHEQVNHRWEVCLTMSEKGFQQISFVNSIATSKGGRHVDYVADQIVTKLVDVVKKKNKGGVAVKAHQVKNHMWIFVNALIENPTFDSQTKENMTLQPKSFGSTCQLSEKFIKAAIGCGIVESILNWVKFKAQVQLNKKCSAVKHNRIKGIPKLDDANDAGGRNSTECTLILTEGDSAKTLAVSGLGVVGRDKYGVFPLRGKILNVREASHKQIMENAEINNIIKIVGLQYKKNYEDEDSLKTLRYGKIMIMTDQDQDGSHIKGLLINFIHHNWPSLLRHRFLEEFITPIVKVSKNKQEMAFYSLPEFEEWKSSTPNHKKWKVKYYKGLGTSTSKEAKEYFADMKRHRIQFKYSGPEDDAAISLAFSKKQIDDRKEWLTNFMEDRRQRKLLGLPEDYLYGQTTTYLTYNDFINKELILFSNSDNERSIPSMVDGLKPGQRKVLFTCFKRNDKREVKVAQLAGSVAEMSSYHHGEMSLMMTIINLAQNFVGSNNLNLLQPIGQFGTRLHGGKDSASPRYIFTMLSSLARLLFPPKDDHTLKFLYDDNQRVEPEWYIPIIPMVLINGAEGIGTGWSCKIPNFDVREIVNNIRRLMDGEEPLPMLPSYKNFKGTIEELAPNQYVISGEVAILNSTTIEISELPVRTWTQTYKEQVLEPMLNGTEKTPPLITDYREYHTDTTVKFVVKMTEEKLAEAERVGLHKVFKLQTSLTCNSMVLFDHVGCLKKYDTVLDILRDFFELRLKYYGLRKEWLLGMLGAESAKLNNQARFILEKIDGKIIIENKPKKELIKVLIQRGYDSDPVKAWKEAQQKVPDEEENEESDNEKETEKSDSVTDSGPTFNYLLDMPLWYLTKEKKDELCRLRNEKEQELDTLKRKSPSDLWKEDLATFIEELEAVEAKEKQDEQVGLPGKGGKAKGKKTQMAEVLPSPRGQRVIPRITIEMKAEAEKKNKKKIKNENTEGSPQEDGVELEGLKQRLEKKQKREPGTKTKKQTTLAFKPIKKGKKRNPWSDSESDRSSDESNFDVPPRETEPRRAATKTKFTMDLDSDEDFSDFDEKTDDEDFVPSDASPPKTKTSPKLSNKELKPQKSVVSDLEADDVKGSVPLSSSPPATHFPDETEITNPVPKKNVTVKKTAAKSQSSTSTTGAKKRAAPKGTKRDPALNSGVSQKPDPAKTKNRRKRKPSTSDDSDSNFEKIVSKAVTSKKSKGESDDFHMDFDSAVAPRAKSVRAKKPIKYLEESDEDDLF

Row | Structure (SMILES) | inhibition [1] | further results
1 | COc1cc(-c2c3c(cc4c2[nH]c2ccccc24)COC3=O)cc(O)c1O | Active | pIC50 [2]: 6.77; inhibition [3]: Active; pIC50 (HL-60): 6.82; Activity (Calf thymus DNA): inactive
2 | COc1cc(-c2c3c(cc4c2[nH]c2ccccc24)COC3=O)cc(OC)c1OC | inactive | –
3 | COc1cc([C@@H]2c3cc4c(cc3[C@@H](O[C@@H]3O[C@@H]5CO[C@@H](C)O[C@H]5[C@H](O)[C@H]3O)[C@H]3COC(=O)[C@H]23)OCO4)cc(OC)c1O | Active | –
4 | O=C1OCc2cc3c([nH]c4ccccc43)c(-c3ccc4c(c3)OCO4)c21 | inactive | –

The next lines start with results.

Row | inhibition [1] | Structure (SMILES) | further results
5 | inactive | COc1ccc(-c2c3c(cc4c2[nH]c2ccccc24)COC3=O)cc1 | –
6 | inactive | COc1cc(OC)cc(-c2c3c(cc4c2[nH]c2ccccc24)COC3=O)c1 | –
7 | inactive | COc1ccc(-c2c3c(cc4c2[nH]c2ccccc24)COC3=O)cc1OC | Activity (Calf thymus DNA): inactive
